In ChEMBL document CHEMBL1764968, “Structural simplification of bioactive natural products with multicomponent synthesis. 3. Fused uracil-containing heterocycles as novel topoisomerase-targeting agents” (2011):
The source made the active and inactive calls. The rule behind the calls is not given here.

Key:
HeLa = assay: Cytotoxicity against human HeLa cells after 72 hrs by MTT assay; format: functional
Summary of the method: (§1)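 Cells plated 24 h in 96-well plates at 10,000–40,000 cells/mL depending on line. U373 grown in MEM, other lines in RPMI, both with 5% heat-inactivated FCS. Cells exposed to compounds (or none, control) for 72 h. MTT reduction to formazan read at 570 nm against 630 nm reference. Sextuplicate per condition.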

Jurkat = assay: Cytotoxicity against human Jurkat cells after 72 hrs by MTT assay; format: functional; summary of the method: as §1
MCF7 = assay: Cytotoxicity against human MCF7 cells after 72 hrs by MTT assay; format: functional; settings: MCF7, 72 h; summary of the method: as §1
A549 = assay: Cytotoxicity against human A549 cells after 72 hrs by MTT assay; format: functional; settings: A549, 72 h; summary of the method: as §1
LoVo = assay: Cytotoxicity against human LoVo cells after 72 hrs by MTT assay; format: functional; summary of the method: as §1
[1] = Cytotoxicity against human U373 cells after 72 hrs by MTT assay; format: functional, U-373MG ATCC; settings: U373 MG; summary of the method: as §1
SK-MEL = assay: Cytotoxicity against human SK-MEL cells after 72 hrs by MTT assay; format: functional; summary of the method: as §1
PC-3 = assay: Cytotoxicity against human PC3 cells after 72 hrs by MTT assay; format: functional; settings: PC-3, 72 h; summary of the method: as §1
U-373MG ATCC = assay: Cytostatic activity against human U373 cells assessed as morphological changes after 72 hrs by phase contrast microscopy; format: functional, cell-based
[2] = biological target: T1, DNA topoisomerase 1 (Homo sapiens) (UniProt P11387); assay: Inhibition of human DNA topoisomerase 1-mediated relaxation of supercoiled pGEM1 plasmid DNA at 250 uM after 30 mins by agarose gel electrophoresis
T1 sequence (whole entry): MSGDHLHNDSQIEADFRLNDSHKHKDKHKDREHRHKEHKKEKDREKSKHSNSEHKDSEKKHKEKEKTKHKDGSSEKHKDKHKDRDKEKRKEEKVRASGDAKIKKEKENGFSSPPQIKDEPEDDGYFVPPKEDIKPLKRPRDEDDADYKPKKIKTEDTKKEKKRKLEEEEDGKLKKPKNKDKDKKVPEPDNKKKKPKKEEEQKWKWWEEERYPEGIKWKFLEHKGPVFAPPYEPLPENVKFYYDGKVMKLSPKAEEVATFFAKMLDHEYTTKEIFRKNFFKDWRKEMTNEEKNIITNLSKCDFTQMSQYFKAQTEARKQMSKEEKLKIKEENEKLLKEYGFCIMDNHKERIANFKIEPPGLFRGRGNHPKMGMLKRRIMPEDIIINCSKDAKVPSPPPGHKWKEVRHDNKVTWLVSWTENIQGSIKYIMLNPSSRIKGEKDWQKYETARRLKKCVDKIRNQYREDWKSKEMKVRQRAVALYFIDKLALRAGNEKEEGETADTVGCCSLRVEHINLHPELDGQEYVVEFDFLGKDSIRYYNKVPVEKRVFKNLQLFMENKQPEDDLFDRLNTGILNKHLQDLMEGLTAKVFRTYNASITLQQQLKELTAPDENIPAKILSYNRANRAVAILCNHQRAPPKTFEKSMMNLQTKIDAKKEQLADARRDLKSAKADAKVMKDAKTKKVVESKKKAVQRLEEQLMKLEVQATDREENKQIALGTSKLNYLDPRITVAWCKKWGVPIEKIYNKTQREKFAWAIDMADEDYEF
Summary of the method: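 Enzyme source: nuclear extract of MCF-7 cells (0.1 μL). 250 ng supercoiled pGEM1 plasmid incubated 30 min at 37 °C with compound (10–250 μM) in 10 mM Tris pH 7.9, 100 mM KCl, 10 mM MgCl2, 0.5 mM DTT, 0.5 mM EDTA, 0.03 mg/mL BSA. Camptothecin 100 μM as positive control. Stopped with SDS/proteinase K, 30 min at 37 °C. Run on 1% agarose, stained with ethidium bromide.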

[3] = biological target: T1, DNA topoisomerase 1 (Homo sapiens); assay: Effect on human DNA topoisomerase 1-mediated supercoiled pGEM1 plasmid DNA cleavage complex stabilization at up to 100 uM by agarose gel electrophoresis
[4] = biological target: DNA topoisomerase 2-alpha (Homo sapiens) (UniProt P11388); assay: Inhibition of human DNA topoisomerase 2-mediated decatenation of catenated kinetoplast DNA at 1 uM after 1 hr by agarose gel electrophoresis
Summary of the method: (§2)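 0.2 μg catenated kinetoplast DNA incubated 1 h at 37 °C with compound in 50 mM Tris-Cl pH 8.0, 150 mM NaCl, 10 mM MgCl2, 5 mM ATP, 0.5 mM DTT, 30 μg/mL BSA. Doxorubicin 5 μM as positive control. Stopped with SDS/proteinase K, 30 min at 37 °C. Run on 1% agarose (55 V, 2 h), stained with ethidium bromide.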

[5] = biological target: DNA topoisomerase 2-alpha (Homo sapiens) (UniProt P11388); assay: Inhibition of human DNA topoisomerase 2-mediated decatenation of catenated kinetoplast DNA at 5 uM after 1 hr by agarose gel electrophoresis; summary of the method: as §2

DNA topoisomerase 2-alpha (Homo sapiens), sequence (P11388 whole entry): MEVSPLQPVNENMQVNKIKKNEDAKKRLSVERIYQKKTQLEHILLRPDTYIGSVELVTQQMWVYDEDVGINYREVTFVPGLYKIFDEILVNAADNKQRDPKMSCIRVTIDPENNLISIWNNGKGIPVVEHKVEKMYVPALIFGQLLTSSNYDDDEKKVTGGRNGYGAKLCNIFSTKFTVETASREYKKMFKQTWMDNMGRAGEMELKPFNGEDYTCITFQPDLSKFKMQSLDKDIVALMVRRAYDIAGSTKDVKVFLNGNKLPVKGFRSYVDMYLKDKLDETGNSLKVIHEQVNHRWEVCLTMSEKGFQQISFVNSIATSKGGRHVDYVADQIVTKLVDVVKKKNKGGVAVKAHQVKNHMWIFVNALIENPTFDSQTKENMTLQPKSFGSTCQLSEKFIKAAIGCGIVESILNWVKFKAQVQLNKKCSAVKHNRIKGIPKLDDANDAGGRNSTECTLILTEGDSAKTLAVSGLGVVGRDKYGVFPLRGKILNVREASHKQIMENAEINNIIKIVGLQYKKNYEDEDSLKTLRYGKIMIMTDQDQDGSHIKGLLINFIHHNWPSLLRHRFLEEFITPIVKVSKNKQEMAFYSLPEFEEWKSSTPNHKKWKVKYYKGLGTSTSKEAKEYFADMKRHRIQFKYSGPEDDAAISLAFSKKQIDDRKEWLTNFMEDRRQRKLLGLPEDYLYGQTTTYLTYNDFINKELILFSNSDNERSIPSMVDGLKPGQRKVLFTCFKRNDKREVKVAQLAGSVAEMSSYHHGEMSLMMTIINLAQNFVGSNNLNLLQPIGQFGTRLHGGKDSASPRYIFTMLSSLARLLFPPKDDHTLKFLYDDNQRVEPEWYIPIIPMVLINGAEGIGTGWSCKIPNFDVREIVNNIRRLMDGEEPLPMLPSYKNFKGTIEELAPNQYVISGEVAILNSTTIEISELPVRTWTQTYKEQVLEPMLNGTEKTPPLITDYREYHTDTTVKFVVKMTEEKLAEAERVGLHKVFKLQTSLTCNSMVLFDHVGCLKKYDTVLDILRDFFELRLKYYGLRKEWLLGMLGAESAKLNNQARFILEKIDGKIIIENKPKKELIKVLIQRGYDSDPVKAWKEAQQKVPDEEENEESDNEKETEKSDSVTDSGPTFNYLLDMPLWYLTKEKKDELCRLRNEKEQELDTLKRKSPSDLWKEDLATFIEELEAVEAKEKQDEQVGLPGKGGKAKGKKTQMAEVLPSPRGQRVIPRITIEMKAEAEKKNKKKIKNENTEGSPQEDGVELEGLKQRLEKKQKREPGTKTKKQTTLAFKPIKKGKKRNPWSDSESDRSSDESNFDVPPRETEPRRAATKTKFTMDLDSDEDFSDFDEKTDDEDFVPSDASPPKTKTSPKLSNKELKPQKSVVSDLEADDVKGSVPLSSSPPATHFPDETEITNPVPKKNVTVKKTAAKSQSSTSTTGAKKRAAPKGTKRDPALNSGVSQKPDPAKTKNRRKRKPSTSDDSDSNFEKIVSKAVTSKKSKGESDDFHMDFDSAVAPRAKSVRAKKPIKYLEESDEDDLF

| SMILES | GI50 (HeLa) | GI50 (Jurkat) | GI50 (MCF7) | GI50 (A549) | GI50 (LoVo) | GI50 [1] | GI50 (SK-MEL) | GI50 (PC-3) | Activity (U-373MG ATCC) | inhibition [2] | Activity [3] | inhibition [4] | inhibition [5] |
| --- | --- | --- | --- | --- | --- | --- | --- | --- | --- | --- | --- | --- | --- |
| CSc1ccc(-c2c3c(nc4[nH]c(=O)[nH]c(=O)c24)-c2ccccc2C3=O)cc1 | 170 nM | 50 nM | 450 nM | 610 nM | 290 nM | 100 nM | 230 nM | 190 nM | Active | Active | inactive | Active | Active |
| Cc1ccc(-c2c3c(nc4[nH]c(=O)[nH]c(=O)c24)-c2ccccc2C3=O)cc1C | 190 nM | 170 nM | 190 nM | 140 nM | 330 nM | 500 nM | 450 nM | 480 nM | Active |  | inactive | Active | Active |
| COc1cccc2c1C(=O)c1c(O)c3c(c(O)c1C2=O)C[C@@](O)(C(=O)CO)C[C@@H]3O[C@H]1C[C@H](N)[C@H](O)[C@H](C)O1 |  |  |  |  |  |  |  |  |  |  |  |  | Active |
| CSc1ccc(C2C3=C(Nc4[nH]c(=O)[nH]c(=O)c42)c2ccccc2C3=O)cc1 (configuration not stated) | 370 nM | 190 nM | 360 nM | 470 nM | 490 nM | 100 nM | 1800 nM | 400 nM | Active | Active | inactive |  |  |
